Assay results from ChEMBL document CHEMBL2062463 (Bioorg Med Chem Lett, 2012).

Legend:
[1] = Antiproliferative activity against human HAEC cells expressing VEGFR after 72 hrs by MTT assay; format: functional, cell-based
Summary of the method: (§1)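 MTT reduction by mitochondrial enzyme as viability read-out in primary endothelial HAEC and cancer HT29 cells. IC50 is the concentration giving 50% inhibition of proliferation, taken from dose-response curves of percent proliferation plotted against compound concentration.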

HT-29 = assay: Antiproliferative activity against human HT-29 cells expressing VEGFR after 72 hrs by MTT assay; format: functional, cell-based; conditions: HT-29, 72 h; summary of the method: as §1
[2] = molecular target: Vascular endothelial growth factor receptor 2 (Homo sapiens, UniProt P35968); assay: Competitive inhibition of VEGFR2 by qPCR method
[3] = Lipophilicity, log D of the compound in octanol and water at pH 7.4 by shake flask method; format: physicochemical
[4] = Protein binding in human serum by HPLC analysis; format: ADME, cell-free; conditions: read-out: PB (converted)
Summary of the method: (§2)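 [125I]-labelled compound incubated in fresh human serum at 4 °C and 37 °C at several time intervals. Bound fraction estimated after ethanol precipitation-extraction of proteins. Supernatant analysed by HPLC for intact radiolabelled compound.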

[5] = Chemical stability of the compound in 1% tween-20 up to 24 hrs in dark; format: physicochemical
Summary of the method: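 Radiolabelled [125I] compound held in saline containing 1% Tween-20 at 37 °C in the dark for up to 24 h. Radiochemical stability checked over that period.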

Serum = assay: Stability in human serum by HPLC analysis; format: ADME, cell-free; summary of the method: as §2

Sequence of Vascular endothelial growth factor receptor 2 (P35968 whole entry): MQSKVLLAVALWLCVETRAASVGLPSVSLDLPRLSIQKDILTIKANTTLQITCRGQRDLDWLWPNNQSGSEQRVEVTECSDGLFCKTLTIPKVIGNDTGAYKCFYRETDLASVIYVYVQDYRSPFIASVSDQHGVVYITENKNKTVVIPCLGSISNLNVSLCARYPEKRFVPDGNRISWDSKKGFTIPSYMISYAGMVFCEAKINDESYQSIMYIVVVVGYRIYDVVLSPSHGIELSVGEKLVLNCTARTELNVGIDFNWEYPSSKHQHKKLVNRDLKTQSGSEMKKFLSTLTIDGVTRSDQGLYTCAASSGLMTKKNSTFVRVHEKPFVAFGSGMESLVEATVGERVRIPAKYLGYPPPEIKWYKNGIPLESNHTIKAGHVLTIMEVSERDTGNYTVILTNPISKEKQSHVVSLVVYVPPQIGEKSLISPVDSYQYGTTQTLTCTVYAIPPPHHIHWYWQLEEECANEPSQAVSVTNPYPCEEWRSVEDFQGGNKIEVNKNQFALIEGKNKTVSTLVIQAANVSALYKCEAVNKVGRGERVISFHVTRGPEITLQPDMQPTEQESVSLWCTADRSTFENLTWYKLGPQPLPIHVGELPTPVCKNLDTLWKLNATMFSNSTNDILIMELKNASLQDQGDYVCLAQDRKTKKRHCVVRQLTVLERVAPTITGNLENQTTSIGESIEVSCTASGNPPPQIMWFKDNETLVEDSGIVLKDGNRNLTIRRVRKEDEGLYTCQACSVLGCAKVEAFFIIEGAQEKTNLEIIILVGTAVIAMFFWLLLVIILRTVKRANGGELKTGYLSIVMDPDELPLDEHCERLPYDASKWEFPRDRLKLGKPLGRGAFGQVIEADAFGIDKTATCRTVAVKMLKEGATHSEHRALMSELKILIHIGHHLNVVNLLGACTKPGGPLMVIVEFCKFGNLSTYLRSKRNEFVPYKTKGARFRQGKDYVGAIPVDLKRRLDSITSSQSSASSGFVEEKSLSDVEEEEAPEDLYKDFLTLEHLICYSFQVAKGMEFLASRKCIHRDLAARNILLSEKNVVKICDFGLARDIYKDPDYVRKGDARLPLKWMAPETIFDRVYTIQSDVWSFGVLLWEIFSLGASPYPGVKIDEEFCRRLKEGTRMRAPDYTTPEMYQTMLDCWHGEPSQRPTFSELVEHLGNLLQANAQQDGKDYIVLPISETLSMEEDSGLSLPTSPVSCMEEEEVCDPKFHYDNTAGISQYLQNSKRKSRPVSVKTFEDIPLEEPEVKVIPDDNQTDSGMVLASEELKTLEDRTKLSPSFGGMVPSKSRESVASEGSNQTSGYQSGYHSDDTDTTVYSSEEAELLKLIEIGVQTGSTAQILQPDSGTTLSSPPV

Compound `CCN(CC)CCNC(=O)c1c(C)[nH]c(/C=C2\C(=O)Nc3ccc(I)cc32)c1C` has an IC50 [1] of 1120 nM, an IC50 (HT-29) of 1810 nM and a Kd [2] of 16 nM.
In the case of `CCN(CC)CCNC(=O)c1c(C)[nH]c(/C=C2\C(=O)Nc3ccc([125I])cc32)c1C`, the logD [3] is reported as 2.25, the fraction unbound [4] is reported as 0.95 and the Stability [5] is reported as “Stable”. For the same compound, the Stability (Serum) was “Stable”.
For `CCN(CC)CCNC(=O)c1c(C)[nH]c(/C=C2\C(=O)Nc3ccc(F)cc32)c1C` [SUNITINIB], the IC50 [1] was 100 nM and the IC50 (HT-29) was 330 nM.
